Publication PMC4500736 (Journal of neuroscience methods, 2015)
Where no end group is shown, it is not given here.

Tests used:
normal F344 rats = type: in vivo, rat; details: 300 μg intranasal 5 days a week for 3 weeks, p < 0.05
Summary of the method: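 Normal F344 rats under light isoflurane (~1.0–3.0% with […]), supine. Striatum and SN harvested as 2 mm sections, frozen −80 °C. DA, DOPAC, HVA by HPLC-EC (ng/g wet tissue); turnover ratios; one-way ANOVA, Bonferroni.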

[1] = dissolved in 0.9% sterile saline; cited from earlier work
[2] = tested on: unilateral 6-OHDA lesioned F344 rats; assay: DA and DA metabolite levels; type: in vivo, rat; details: 5 weeks post 6-OHDA, 300 μg intranasal daily, p < 0.01
[3] = tested on: unilateral 6-OHDA lesioned F344 rats; assay: TH+ fiber density in the SNpr of 6-OHDA lesioned rats; type: in vivo, rat; details: mean ± SEM
Summary of the method: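 Unilateral 3-site striatal 6-OHDA lesion (right hemisphere). Intranasal test compound 300 μg or vehicle daily for 7 days pre-lesion, ~60 min before infusion, then 35 ± 3 days. Midbrain fixed in 4% paraformaldehyde for 24 h, then 15 & 30% sucrose; 30 μm coronal sections. Ipsilateral SNpr TH+ immunoreactive area measured at −5.24, −5.60 and −5.96 mm from bregma. Two-tailed unpaired t-test.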

[4] = tested on: unilateral 6-OHDA lesioned F344 rats; assay: d-amphetamine-induced rotation in 6-OHDA-lesioned rats; type: in vivo, rat; details: animals taken out to 6 weeks (data not shown), n = 3 DNSP-11, n = 2 vehicle

PPEAPAEDRSL-NH2 [DNSP-11, Dopamine neuron stimulating peptide-11]
increase in DA turnover in the SN compared to vehicle (normal F344 rats): 34% | increase in DA turnover in the striatum compared to vehicle (normal F344 rats): 25% | stability in 0.9% sterile saline [1]: stable | reduction in DA turnover in the ipsilateral side to the lesion compared to vehicle [2]: 39% | Fiber Density for the Lesioned SNpr, Rostral ([3]; n = 6, vehicle 0.20 ± 0.03): 0.26 ± 0.09 | Fiber Density for the Lesioned SNpr, Middle ([3]; n = 6, vehicle 0.22 ± 0.07): 0.41 ± 0.20 | Fiber Density for the Lesioned SNpr, Caudal ([3]; n = 6, vehicle 1.10 ± 0.67): 0.91 ± 0.41 | reduction in d-amphetamine-induced rotations compared to vehicle [4]: 21%
